CHRM1 PAM – positive allosteric modulators of human M1 muscarinic receptor; activation, % at 3 µM; hit rate 0.088% among 360,000; CHO-K1 hM1, Fluo-8 calcium fluorescence, ACh EC20; 0% = ACh EC20, 100% = maximal ACh; in the data active means activation above about 19%, passing the limit was not always enough
M5 antag – CHRM5 antagonism in calcium assay. P08912. CHO-hM5 cells, Fluo-8 calcium fluorescence, ACh EC80. inhibition, % at 3 µM. hit rate 0.59% among 360,000. AID 624040;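 active means inhibition above a per-plate cutoff, the mean of that plate's test compounds plus 3 SD, cut at about 27% in these data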;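 further: 0% = acetylcholine EC80 with DMSO and 100% = DMSO without agonist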
Target sequence (P08912 whole entry, looked up): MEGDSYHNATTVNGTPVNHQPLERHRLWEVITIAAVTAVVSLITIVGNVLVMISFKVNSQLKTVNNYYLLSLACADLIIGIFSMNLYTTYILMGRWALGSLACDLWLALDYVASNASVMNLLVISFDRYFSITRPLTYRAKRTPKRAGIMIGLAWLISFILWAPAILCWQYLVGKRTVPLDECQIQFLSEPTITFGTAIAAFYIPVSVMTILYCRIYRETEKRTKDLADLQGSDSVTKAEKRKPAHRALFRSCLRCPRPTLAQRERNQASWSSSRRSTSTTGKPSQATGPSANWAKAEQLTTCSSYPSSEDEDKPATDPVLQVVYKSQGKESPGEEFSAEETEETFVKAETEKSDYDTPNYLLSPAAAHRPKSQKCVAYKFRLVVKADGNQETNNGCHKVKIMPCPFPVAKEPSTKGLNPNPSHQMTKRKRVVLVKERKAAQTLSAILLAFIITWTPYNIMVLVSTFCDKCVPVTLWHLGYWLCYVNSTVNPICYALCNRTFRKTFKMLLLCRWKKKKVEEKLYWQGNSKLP
CHRM1 agonist – activates human CHRM1 receptor | P11229 | activation, % at 3 µM | CHO-K1 hM1, Fluo-8 calcium fluorescence, agonist mode; 0% DMSO, 100% acetylcholine EC100 | hit rate 0.33% among 360,000 | AID 588814;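 active means activation above the run's mean compound activation plus 3 SD, cut at about 16% in these data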;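 further: peak over basal fluorescence ratio within a 140 s kinetic read after compound addition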
CHRM1 antagonist – blocks human M1 muscarinic receptor. AID 588852. hit rate 1.3% among 360,000. P11229. inhibition, % at 3 µM. CHO-K1 hM1, Fluo-8 calcium fluorescence, ACh EC80 antagonist;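 active means percent inhibition above its own plate's cutoff, namely the mean of that plate's compound wells plus 3 SD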;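 further: peak over basal fluorescence ratio during 140 s after agonist addition; 0% = ACh EC80 plus DMSO and 100% = DMSO alone without agonist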
M5 ag – CHRM5 agonism in calcium assay; P08912; CHO-K1 hM5 cells, Fluo-8 calcium fluorescence; 0% DMSO wells, 100% maximal acetylcholine response; AID 624037; activation, % at 3 µM; hit rate 0.19% among 360,000;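 active means activation above the run's mean over test compounds plus 3 SD, cut at about 23% in these data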;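 further: signal is peak over basal fluorescence ratio across the kinetic read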
CHRM5 PAM – CHRM5 positive allosteric modulation; hit rate 0.3% among 360,000; P08912; activation, % at 3 µM; CHO-K1 hM5, Fluo-8 calcium, ACh EC20 PAM; 0% = ACh EC20, 100% = ACh EC100;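 active means activation above the run cutoff, the mean activation of all test compounds plus 3 SD, cut at about 18% in these data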
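System: CHO-K1 cell line with stable human muscarinic M5 receptor expression | Also added: EC20 acetylcholine as agonist stimulus | Compound: One concentration, 3 µM final (nominal) | Timing: Fluo-8 loading 80 min at 37 °C plus 30 min room temperature | Measured by: Fluo-8 calcium dye fluorescence, kinetic read | Read-out basis: % activation, ACh-normalized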
The depositor's hits bear a star; nt = not tested or not shown; ! = not active in a repeat. In the library only some 2% were active in any assay of this set; here they are far more common.

SMILES | CHRM1 PAM | M5 antag | CHRM1 agonist | CHRM1 antagonist | M5 ag | CHRM5 PAM
CCC(C)N(CCNC(=O)CC1Oc2ccccc2NC1=O)C1CCCCC1 (stereo not given) | -33.1 | 9.2 | -13.4 | 90.3* | -6.0 | -9.8
Cc1ccc(N(C)S(=O)(=O)c2cccc(C(=O)OCC(=O)c3c(N)n(C)c(=O)n(C)c3=O)c2)cc1 | -15.9 | 14.0 | 5.8 | 32.9* | 2.8 | -33.1
CC(=O)NN1C(=O)/C(=C/c2ccc(Br)o2)SC1=S | 21.1* | 13.1 | -2.5 | -3.2 | -0.9 | 5.5
CCN1/C(=C/c2ccc3cc(C)ccc3[n+]2CC)Sc2ccc3sccc3c21 | -0.9 | 8.1 | -2.1 | 18.1 | -0.7 | 4.8
COCc1cccc(-c2csc(C(NC(C)=O)c3ccccc3)n2)c1 (stereo not given) | 5.8 | 6.1 | -3.4 | -17.3 | -1.4 | -5.3
CCc1cc(=O)oc2cc(C)cc(OC(C)C(=O)NC3CCN(Cc4ccccc4)CC3)c12 (stereo not given) | -6.9 | 8.9 | 22.8* | 12.1 | 1.5 | -8.4
CC(=O)N(C)c1ccc(NC(=O)Nc2ccc(C)cc2)cc1 | -14.1 | 2.7 | -2.8 | 17.1 | 2.0 | -18.6
CCN1CCN(c2ccc(NC(=O)COc3ccc(Cl)cc3C)cc2)CC1 | -26.8 | 41.9* | -7.7 | 100.3* | -11.7 | -48.0
O=C(Nc1ccc(Cl)cc1)Nc1ccc2c(c1)OCO2 | -13.8 | 19.5 | 2.5 | 36.2* | 9.0 | -17.9
COc1ccc(C(=O)Nc2c3c(nn2-c2ccc(Cl)cc2)CS(=O)(=O)C3)cc1 | 7.0 | -82.5 | 2.1 | -13.9 | 4.8 | 25.5*
Cn1c(=O)[nH]c(=O)c2c1nc(N1CCc3ccccc3C1)n2CCSc1nc2ccccc2s1 | 15.8 | 4.4 | -1.6 | -15.9 | 0.6 | -4.5
CC(C)(C)c1ccc(CC(=O)N2CCC2(C)C(=O)Nc2cnc3ccccc3c2)cc1 (stereo not given) | -20.7 | 24.2 | 0.1 | 36.2* | 5.2 | -17.0
COC(=O)C1(c2ccccc2)NC(c2cccs2)C2C(=O)N(c3ccccc3)C(=O)C21 (stereo not given) | 13.8 | -10.9 | 41.2* | -16.8 | 53.0* | -2.5
Nc1cc(S(=O)(=O)Nc2ccc(Cl)cc2)ccc1N1CCOCC1 | -13.5 | 19.2 | 6.2 | 38.5* | 17.2 | -23.2
COc1ccccc1CN1C(=O)C(Cc2ccccc2)ON=C1c1ncccc1C (stereo not given) | 9.6 | -2.3 | -3.2 | -19.3 | -0.1 | 2.1
COc1cc(/C=N\NC(=O)CNC(=O)C(c2ccccc2)c2ccccc2)ccc1O | 2.8 | 0.4 | 1.7 | -4.2 | 6.1 | -3.7
CN(C(=O)COC(=O)c1cc(S(=O)(=O)N2CCOCC2)ccc1Cl)C1CCS(=O)(=O)C1 (stereo not given) | -4.4 | 10.4 | -5.9 | 9.8 | -0.2 | -7.8
CCn1ncc(CN2CCCC(C(=O)Nc3cccc(-c4cc5ccccc5[nH]4)c3)C2)c1C (stereo not given) | -9.3 | 0.4 | -2.0 | 25.1* | -7.5 | -4.7
O=C(Nc1ccc(OC(F)F)c(Cl)c1)Nc1ccc2c(c1)OCO2 | -6.2 | 21.1 | 1.0 | 17.2 | 2.5 | -21.7
CCOC(=O)C1(C)CCN1C(=O)c1ccc(C(F)(F)F)cc1 (stereo not given) | 17.7 | 10.8 | -0.1 | -14.8 | 2.0 | -4.2
COc1ccc(C(=O)NC(C(=O)NCc2ccccn2)C(C)C)cc1 (stereo not given) | -0.3 | 9.6 | -1.7 | 2.0 | -6.6 | -5.1
C=CC(O)(C#CCN(CC)CC)c1ccccc1 (stereo not given) | -17.7 | 15.3 | -3.8 | 37.9* | -6.1 | -23.2
CCCCn1c(N)c(N(CCC(C)C)C(=O)c2cc(S(=O)(=O)N3CCOCC3)ccc2F)c(=O)[nH]c1=O | 20.9* | -3.9 | 2.5 | -30.9 | 0.7 | -0.6
CC1=C(C(=O)N(C)C)CC(CC(=O)NC2CCCCC2)C(=O)N1Cc1ccccc1 (stereo not given) | 9.1 | -3.1 | 1.1 | -18.3 | -0.1 | 2.1
NS(=O)(=O)c1ccc(CCNC(=O)CCCCCn2c(=S)[nH]c3ccc(Br)cc3c2=O)cc1 | -9.4 | 27.1* | 0.1 | 40.9* | 1.5 | -25.0
SMILES | CHRM1 PAM | M5 antag | CHRM1 agonist | CHRM1 antagonist | M5 ag | CHRM5 PAM
CC(=O)N1N=C(c2ccc(C)cc2)OC1c1ccc(Br)cc1 (stereo not given) | 8.4 | -24.3 | -4.3 | 0.2 | 1.6 | 3.1
Cn1cnc2c1c(=O)n(CC(O)CO)c(=O)n2C (stereo not given) | -9.2 | -6.0 | -0.2 | 29.2* | -5.8 | -4.8
OC1COC(c2ccccc2)OC1C1OC(c2ccccc2)OCC1O (stereo not given) | 6.3 | -2.6 | -0.3 | -4.2 | 2.5 | 6.1
CCCC(=O)OCCNc1cc(Sc2nc3ccccc3[nH]2)c2nonc2c1[N+](=O)[O-] | -3.8 | 34.0* | -4.1 | 15.7 | -4.4 | -2.4
CCN(c1ccc(NC(=O)CSc2ccc3c(c2)OCCO3)cc1)C(C)C | -30.6 | 19.5 | -6.9 | 81.5* | -8.2 | -23.0
COc1cc(OC)cc(C(=O)N(Cc2ccco2)c2c(N)n(Cc3ccccc3)c(=O)[nH]c2=O)c1 | 4.0 | -9.8 | -3.2 | -1.4 | 2.9 | 16.1
CN(C(=O)COC(=O)c1ccc(S(=O)(=O)N2CCCCCC2)cc1)c1ccccc1 | 5.5 | 0.3 | -7.0 | -12.0 | -1.1 | -0.9
Cc1cccc(Nc2nc(N)nc(N)c2N=O)c1 | 6.9 | 11.5 | 24.2* | -8.0 | 22.6 | -11.1
Cc1nnc(NC(=O)c2ccccc2NC(=O)c2ccccc2)s1 | -9.7 | 15.6 | 1.6 | 18.0 | 3.2 | -16.3
CCN(C(=O)COC(=O)c1ccc(S(=O)(=O)N2CCCc3ccccc32)cc1)C1CCS(=O)(=O)C1 (stereo not given) | -32.3 | -17.5 | -13.8 | 72.1* | -11.0 | -3.4
Cc1ccc(OCC(=O)NCc2cccs2)cc1 | 9.7 | 0.5 | -6.4 | -4.2 | -4.3 | 0.0
COc1ccc(CCNc2ncnc3sccc23)cc1OC | -13.9 | 47.9* | -0.1 | 39.7* | 6.0 | -29.6
O=C(NCc1ccncc1)[C@@H]1CCCN1C(=O)[C@@H]1CCCN1C(=O)c1c(F)cccc1F | nt | -17.9 | nt | nt | -0.5 | 14.7
COc1cccc(C2CC(c3ccccc3)=NN2S(=O)(=O)c2ccc(C)cc2)c1OC (stereo not given) | -0.2 | 3.4 | -0.8 | 4.5 | 5.1 | 26.7*
CN(C)CCCN1c2ccccc2Sc2ccc(C(F)(F)F)cc21 | nt | 98.3* | nt | nt | 1.1 | -18.5
O=C(O)c1ccccc1-c1c2cc(I)c(=O)c(I)c-2oc2c(I)c(O)c(I)cc12 | -25.7 | 38.2* | 278.8* | 78.0*! | 107.0* | -20.5
Cc1nc(SCC(=O)NC2CCS(=O)(=O)C2)c2c3c(sc2n1)CCCC3 (stereo not given) | -10.8 | 11.5 | -1.1 | 26.5* | 2.6 | -3.7
Clc1ccc(CSc2nnc(NC3=NCCCCC3)s2)cc1 | -15.9 | 7.4 | -5.1 | 33.4* | -3.0 | -19.3
Cc1nc2sc(C(c3ccc(Cl)cc3)N3CC(C)OC(C)C3)c(O)n2n1 (stereo not given) | 22.9* | 7.2 | 11.4 | -20.4 | -1.9 | -4.4

Compound activity: PubChem BioAssay, The Scripps Research Institute Molecular Screening Center
